# Test results taken from ChEMBL document CHEMBL5316310, “Discovery of MK-8189, a Highly Potent and Selective PDE10A Inhibitor for the Treatment of Schizophrenia” (J Med Chem, 2023).
# Key:
# [1] = Plasma concentration in rat at 0.25 mg/kg, po measured after 1 hr; assay type: ADME, organism-based
# How it was run: (§1)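 Rat novel object recognition (episodic memory) study, orally dosed. Plasma drawn 1 h post dose at end of the experiment for compound level. n = 4/group, reported as mean (SEM).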
# [2] = Half life in Rhesus monkey at 0.5 mg/kg, iv by LC-MS/MS analysis; assay type: ADME, organism-based, Macaca mulatta; settings: in vivo
# How it was run: (§2)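 IV bolus in DMSO/PEG400 (1:1). Male Wistar–Hannover rats (n = 3, ~300 g): 2 mg/kg via jugular cannula, sampled 0.03–24 h. Male rhesus (n = 3): 0.5 mg/kg into saphenous or cephalic vein, sampled to 24 h. Plasma (EDTA) analysed by LC-MS/MS after acetonitrile precipitation. Non-compartmental analysis; CL = dose/AUC0-inf; t1/2 from log-linear regression of the terminal phase. Values are means.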
# [3] = Plasma concentration in rat at 0.08 mg/kg, po measured after 1 hr; assay type: ADME, organism-based; how it was run: as §1
# [4] = Selectivity ratio of Ki for N-terminal His-GST-tagged human recombinant PDE3A(669 to 1141 residues) expressed in baculovirus-infected Sf9 cells to Ki for human PDE10A2 transfected in human AD293 cells cytosolic fraction
# [5] = Toxicity in rat assessed as weight gain; settings: in vivo
# [6] = Selectivity ratio of Ki for N-terminal GST-tagged full length human recombinant PDE9A2 expressed in baculovirus-infected Sf9 cells to Ki for human PDE10A2 transfected in human AD293 cells cytosolic fraction
# [7] = Selectivity ratio of Ki for Rhesus monkey PDE2A3 transfected in AD293 cells cytosolic fraction to Ki for human PDE10A2 transfected in human AD293 cells cytosolic fraction; assay type: cell-based
# [8] = Selectivity ratio of Ki for N-terminal GST-tagged human recombinant PDE5A1 (1 to 875 residues) expressed in baculovirus-infected Sf9 cells to Ki for human PDE10A2 transfected in human AD293 cells cytosolic fraction
# [9] = Plasma clearance in Wistar-Hannover rat at 2 mg/kg, iv by LC-MS/MS analysis; assay type: ADME, organism-based; how it was run: as §2
# [10] = In vivo receptor occupancy at PDE10A receptor in rat striatum at 0.25 mg/kg, po measured after 1 hr; assay type: functional
# How it was run: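 Striatal PDE10A occupancy in rats given the compound orally during the novel object recognition test. Occupancy was not measured directly but derived from plasma concentration taken 1 h post dose. n = 4/group, reported as mean (SEM).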
# [11] = biological target: T1, cAMP and cAMP-inhibited cGMP 3',5'-cyclic phosphodiesterase 10A (Homo sapiens, UniProt Q9Y233); experiment: Reversible binding affinity to human full length His-tagged PDE10A2 assessed as half-life on the enzyme measured at 25 degC by surface plasmon resonance analysis
# T1 sequence (Q9Y233 whole entry): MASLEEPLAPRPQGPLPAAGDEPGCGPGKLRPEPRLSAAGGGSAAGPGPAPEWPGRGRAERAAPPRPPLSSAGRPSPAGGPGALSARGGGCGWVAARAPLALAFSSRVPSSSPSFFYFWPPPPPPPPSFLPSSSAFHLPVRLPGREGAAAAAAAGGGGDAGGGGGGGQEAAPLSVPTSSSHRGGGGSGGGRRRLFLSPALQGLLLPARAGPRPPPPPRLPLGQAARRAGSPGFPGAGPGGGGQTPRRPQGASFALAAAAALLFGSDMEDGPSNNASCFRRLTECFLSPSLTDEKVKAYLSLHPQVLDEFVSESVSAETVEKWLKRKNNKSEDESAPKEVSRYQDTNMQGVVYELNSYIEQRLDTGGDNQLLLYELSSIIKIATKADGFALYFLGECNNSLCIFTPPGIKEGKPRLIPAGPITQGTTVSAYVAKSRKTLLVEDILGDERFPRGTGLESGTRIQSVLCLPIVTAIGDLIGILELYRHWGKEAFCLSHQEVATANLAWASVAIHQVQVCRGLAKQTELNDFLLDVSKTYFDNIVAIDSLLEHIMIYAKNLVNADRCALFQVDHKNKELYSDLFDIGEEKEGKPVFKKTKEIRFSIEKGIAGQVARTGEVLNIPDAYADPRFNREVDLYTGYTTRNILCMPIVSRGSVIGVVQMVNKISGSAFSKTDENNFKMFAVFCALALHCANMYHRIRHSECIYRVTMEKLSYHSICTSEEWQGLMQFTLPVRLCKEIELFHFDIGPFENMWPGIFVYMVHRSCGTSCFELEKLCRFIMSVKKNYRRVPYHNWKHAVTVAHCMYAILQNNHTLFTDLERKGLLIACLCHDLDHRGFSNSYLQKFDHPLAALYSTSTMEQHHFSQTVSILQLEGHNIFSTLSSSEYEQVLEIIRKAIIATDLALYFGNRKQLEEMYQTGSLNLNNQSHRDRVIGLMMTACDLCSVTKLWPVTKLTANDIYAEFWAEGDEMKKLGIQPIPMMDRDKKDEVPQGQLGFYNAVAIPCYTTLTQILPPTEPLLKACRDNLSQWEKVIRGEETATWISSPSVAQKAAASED
# [12] = Substrate activity at monkey P-gp assessed as efflux ratio; assay type: ADME, Macaca mulatta; settings: rhesus monkey
# P-gp (ABCB1) [13] = biological target: P-gp (ABCB1) (Rattus norvegicus, UniProt P43245); experiment: Substrate activity at rat P-gp assessed as efflux ratio; assay type: ADME
# Sequence of P-gp (ABCB1) (Rattus norvegicus, UniProt P43245) (P43245 whole entry): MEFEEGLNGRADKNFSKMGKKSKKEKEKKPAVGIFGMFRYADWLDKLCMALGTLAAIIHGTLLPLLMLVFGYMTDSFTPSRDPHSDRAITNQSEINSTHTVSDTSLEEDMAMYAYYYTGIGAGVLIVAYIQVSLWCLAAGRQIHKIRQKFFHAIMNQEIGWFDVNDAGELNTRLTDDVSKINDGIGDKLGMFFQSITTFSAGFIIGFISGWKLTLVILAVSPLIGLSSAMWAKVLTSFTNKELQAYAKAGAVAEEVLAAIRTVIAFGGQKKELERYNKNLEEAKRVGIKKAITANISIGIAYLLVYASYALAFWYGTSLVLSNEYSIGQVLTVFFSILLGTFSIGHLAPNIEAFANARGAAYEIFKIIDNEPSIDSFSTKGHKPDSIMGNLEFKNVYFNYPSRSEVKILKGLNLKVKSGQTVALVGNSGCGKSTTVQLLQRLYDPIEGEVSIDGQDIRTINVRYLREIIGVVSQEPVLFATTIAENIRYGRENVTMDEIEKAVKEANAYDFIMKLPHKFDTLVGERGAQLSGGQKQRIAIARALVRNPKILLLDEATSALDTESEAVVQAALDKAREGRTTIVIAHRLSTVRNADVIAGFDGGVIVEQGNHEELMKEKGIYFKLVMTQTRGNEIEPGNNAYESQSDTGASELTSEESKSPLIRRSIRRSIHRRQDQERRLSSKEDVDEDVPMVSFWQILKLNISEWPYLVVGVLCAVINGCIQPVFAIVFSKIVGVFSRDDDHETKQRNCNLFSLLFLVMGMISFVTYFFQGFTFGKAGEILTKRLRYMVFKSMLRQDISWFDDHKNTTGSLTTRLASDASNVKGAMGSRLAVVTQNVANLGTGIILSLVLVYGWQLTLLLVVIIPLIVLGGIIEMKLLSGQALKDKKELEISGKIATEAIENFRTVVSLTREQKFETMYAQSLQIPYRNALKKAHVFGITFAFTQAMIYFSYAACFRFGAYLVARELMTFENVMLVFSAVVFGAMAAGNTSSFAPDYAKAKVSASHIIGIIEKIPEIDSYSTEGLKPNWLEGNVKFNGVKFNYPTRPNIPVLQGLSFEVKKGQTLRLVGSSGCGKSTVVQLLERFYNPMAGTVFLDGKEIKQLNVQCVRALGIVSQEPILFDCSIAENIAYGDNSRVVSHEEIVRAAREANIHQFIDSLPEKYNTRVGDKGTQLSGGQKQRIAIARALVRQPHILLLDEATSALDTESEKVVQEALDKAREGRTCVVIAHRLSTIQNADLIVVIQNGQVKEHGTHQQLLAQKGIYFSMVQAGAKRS
# P-gp (ABCB1) [14] = biological target: P-gp (ABCB1) (Homo sapiens, UniProt P08183); experiment: Substrate activity at human P-gp assessed as efflux ratio; assay type: ADME; settings: not told
# [15] = Protein binding in human plasma assessed as unbound fraction; assay type: ADME, cell-free
# [16] = Plasma concentration in rat at 0.16 mg/kg, po measured after 1 hr; assay type: ADME, organism-based; how it was run: as §1
# [17] = biological target: T1, cAMP and cAMP-inhibited cGMP 3',5'-cyclic phosphodiesterase 10A; experiment: Inhibition of human PDE10A2 transfected in human AD293 cells cytosolic fraction using cAMP as substrate by fluorescence polarization assay; assay type: subcellular, Cytosol
# [18] = Mutagenicity in Salmonella typhimurium by Ames test; assay type: toxicity; settings: salmonella enterica subsp. enterica serovar typhimurium
# [19] = Oral bioavailability in Rhesus monkey at 5 mg/kg by LC-MS/MS analysis; assay type: ADME, organism-based, Macaca mulatta; settings: in vivo
# How it was run: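 Oral gavage, 5 mL/kg. Rats (n = 3 male Wistar–Hannover) received 10 mg/kg in acidified 10% Tween 80, pH 2, sampled 0.25–24 h. Rhesus (2 female, 1 male) received 5 mg/kg in 0.5% methylcellulose with 1 mol equiv HCl. Plasma quantified by LC-MS/MS. F was taken from dose-adjusted PO/IV AUC0-inf ratios versus the 2 mg/kg (rat) or 0.5 mg/kg (rhesus) IV legs; values are means of n = 3.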
# [20] = Half-life in Wistar-Hannover rat at 2 mg/kg, iv by LC-MS/MS analysis; assay type: ADME, organism-based; settings: in vivo; how it was run: as §2
# [21] = biological target: T1, cAMP and cAMP-inhibited cGMP 3',5'-cyclic phosphodiesterase 10A; experiment: Binding affinity to human full length His-tagged PDE10A2 assessed as on-rate constant by surface plasmon resonance analysis
# [22] = Toxicity in rat assessed as prolactin release; settings: in vivo
# [23] = In vivo receptor occupancy at PDE10A receptor in MK-801-induced psychosis rat model striatum at 0.25 mg/kg, po administered 1 hr prior to MK-801 administration and measured after 90 mins; assay type: functional; settings: time 2.5 hrs
# How it was run: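 Rats in the MK-801 locomotor study were dosed orally at 0.25, 0.50 or 0.75 mg/kg. Plasma was taken 2.5 h post dose and drug levels measured. Striatal PDE10A occupancy was derived from plasma concentration using the [3H]MK-8193 ex vivo occupancy relation. n = 8/group; mean (SEM).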
# [24] = Plasma concentration in MK-801-induced psychosis rat model at 0.25 mg/kg, po administered 1 hr prior to MK-801 administration and measured after 90 mins; assay type: ADME, organism-based; settings: time 150 min
# How it was run: (§3)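 Rats dosed orally, then MK-801 1 h later; locomotor activity recorded over 90 min. Plasma drawn 2.5 h post dose at end of the study and assayed for compound. n = 8/group, reported as mean (SEM).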
# Rattus norvegicus = experiment: Anti-psychotic activity in rat assessed as inhibition of MK-801-induced hyperlocomotion administered orally 1 hr prior to MK-801 administration and measured for 90 mins; assay type: functional, organism-based; settings: dose 0.25-0.75 mg/kg, route po, time 150.0 min
# How it was run: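 Rats given compound orally at 0.25–0.75 mg/kg 1 h before the NMDA antagonist MK-801. Total distance travelled was recorded over 90 min and compared with vehicle + MK-801 groups (p < 0.05). n = 8/group; mean ± SEM.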
# [25] = Inhibition of IKS channel (unknown origin); parameters: species or system Homo sapiens
# [26] = Aqueous solubility of the compound at pH 7; assay type: physicochemical; settings: buffer
# [27] = Protein binding in rat plasma assessed as unbound fraction; assay type: ADME, cell-free
# [28] = biological target: Voltage-dependent L-type calcium channel subunit alpha-1C (Homo sapiens, UniProt Q13936); experiment: Inhibition of Cav1.2 (unknown origin)
# Sequence of Voltage-dependent L-type calcium channel subunit alpha-1C (Q13936 whole entry): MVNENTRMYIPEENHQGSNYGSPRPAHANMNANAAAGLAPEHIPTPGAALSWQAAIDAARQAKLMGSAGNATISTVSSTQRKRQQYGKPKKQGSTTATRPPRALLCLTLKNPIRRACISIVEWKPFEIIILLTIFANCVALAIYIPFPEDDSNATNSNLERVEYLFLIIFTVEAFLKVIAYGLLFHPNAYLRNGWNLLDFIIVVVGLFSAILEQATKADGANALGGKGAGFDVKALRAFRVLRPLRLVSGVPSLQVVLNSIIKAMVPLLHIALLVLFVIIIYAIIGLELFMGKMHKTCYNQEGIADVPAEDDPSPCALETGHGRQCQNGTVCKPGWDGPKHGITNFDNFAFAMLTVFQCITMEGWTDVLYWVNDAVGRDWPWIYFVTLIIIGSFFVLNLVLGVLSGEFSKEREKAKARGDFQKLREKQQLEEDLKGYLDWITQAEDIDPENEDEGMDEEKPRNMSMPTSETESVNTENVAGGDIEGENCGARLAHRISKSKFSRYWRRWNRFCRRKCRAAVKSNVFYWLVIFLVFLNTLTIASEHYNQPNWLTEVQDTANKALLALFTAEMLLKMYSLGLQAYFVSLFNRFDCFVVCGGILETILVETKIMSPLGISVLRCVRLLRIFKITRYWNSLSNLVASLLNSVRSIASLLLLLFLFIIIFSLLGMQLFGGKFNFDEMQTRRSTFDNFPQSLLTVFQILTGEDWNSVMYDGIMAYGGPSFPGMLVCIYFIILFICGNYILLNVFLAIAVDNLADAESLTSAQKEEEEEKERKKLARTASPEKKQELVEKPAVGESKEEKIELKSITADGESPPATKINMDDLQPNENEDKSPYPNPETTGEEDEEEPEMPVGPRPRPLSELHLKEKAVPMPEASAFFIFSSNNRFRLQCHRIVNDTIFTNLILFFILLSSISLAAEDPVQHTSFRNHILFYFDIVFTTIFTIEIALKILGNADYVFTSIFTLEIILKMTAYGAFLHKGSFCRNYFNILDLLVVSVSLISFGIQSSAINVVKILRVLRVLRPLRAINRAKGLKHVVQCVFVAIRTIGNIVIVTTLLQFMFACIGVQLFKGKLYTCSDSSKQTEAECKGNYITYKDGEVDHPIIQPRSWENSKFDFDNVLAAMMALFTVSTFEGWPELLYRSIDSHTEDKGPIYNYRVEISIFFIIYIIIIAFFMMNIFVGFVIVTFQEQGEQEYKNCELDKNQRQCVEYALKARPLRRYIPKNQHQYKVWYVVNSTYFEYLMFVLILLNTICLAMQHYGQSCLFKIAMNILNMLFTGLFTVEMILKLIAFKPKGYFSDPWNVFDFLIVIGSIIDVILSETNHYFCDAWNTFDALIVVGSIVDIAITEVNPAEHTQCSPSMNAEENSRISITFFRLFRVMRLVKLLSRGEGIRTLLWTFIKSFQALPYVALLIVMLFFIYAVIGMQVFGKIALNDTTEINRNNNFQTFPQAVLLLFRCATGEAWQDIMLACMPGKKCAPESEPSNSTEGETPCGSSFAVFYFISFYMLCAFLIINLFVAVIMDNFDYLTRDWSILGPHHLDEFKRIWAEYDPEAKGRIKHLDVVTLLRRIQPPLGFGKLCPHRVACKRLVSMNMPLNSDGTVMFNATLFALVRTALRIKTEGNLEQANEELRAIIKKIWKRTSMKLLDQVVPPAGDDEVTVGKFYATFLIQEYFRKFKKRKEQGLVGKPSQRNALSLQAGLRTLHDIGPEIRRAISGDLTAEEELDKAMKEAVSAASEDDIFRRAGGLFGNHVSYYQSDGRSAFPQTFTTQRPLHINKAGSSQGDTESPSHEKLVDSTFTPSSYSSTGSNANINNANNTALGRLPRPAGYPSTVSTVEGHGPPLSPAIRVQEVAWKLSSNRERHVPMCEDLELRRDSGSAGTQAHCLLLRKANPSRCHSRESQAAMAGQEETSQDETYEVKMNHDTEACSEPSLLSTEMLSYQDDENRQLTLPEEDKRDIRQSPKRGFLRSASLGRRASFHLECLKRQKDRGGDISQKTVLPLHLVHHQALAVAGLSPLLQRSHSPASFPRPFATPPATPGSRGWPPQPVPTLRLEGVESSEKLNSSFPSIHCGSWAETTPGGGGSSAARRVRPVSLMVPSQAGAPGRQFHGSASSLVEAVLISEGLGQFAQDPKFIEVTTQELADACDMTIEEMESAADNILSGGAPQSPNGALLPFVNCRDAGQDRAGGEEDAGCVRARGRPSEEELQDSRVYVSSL
# [29] = Plasma concentration in MK-801-induced psychosis rat model at 0.5 mg/kg, po administered 1 hr prior to MK-801 administration and measured after 90 mins; assay type: ADME, organism-based; settings: time 150 min; how it was run: as §3
# [30] = Plasma clearance in Rhesus monkey at 0.5 mg/kg, iv by LC-MS/MS analysis; assay type: ADME, organism-based, Macaca mulatta; how it was run: as §2
smiles,measurement,setting,value
Cc1ccc([C@H]2C[C@@H]2COc2cc(NCc3nnc(C)s3)nc(C)n2)nc1 [MK-8189],concentration at 1 h,[1],0.029 µM
same,t1/2,[2],4.2 h
same,concentration at 1 h,[3],0.016 µM
same,Ratio Ki,[4],> 500000
same,Activity,[5],Non-Toxic
same,Ratio Ki,[6],> 500000
same,Ratio Ki,[7],> 500000
same,Ratio Ki,[8],> 500000
same,clearance,[9],1.28 L/h/kg
same,Occ,[10],34%
same,T1/2,[11],6.7 min
same,Ratio,[12],< 2
same,efflux ratio,P-gp (ABCB1) [13],2.6
same,efflux ratio,P-gp (ABCB1) [14],< 2
same,Fu,[15],4%
same,concentration at 1 h,[16],0.018 µM
same,Ki,[17],0.029 nM
same,Activity,[18],Non-Toxic
same,F,[19],41%
same,t1/2,[20],4.8 h
same,K,[21],8 10^7/M/s
same,Activity,[22],Non-Toxic
same,Occ,[23],25%
same,concentration at 2.5 h,[24],0.017 µM
same,Activity,Rattus norvegicus,Dose-Dependent Effect
same,IC50,[25],> 30 µM
same,solubility,[26],167 µM
same,Fu,[27],8.2%
same,IC50,[28],> 30 µM
same,concentration at 2.5 h,[29],0.036 µM
same,clearance,[30],0.558 L/h/kg
